According to the array DNA melting data of Ke et al. (doi:10.1101/2024.01.08.574731):

Columns and labels:
[1] = melting temperature; fluorescence melt of hairpins on a sequencing array, two-state fit, raised by 9.35 °C to match UV melts; conditions: sodium 0.088 M
Outline: (§1)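 Melting temperature and folding enthalpy were obtained by bootstrapped two-state fitting. Fits used Cy3 fluorescence of library hairpins with annealed Cy3 and quencher oligos on a sequenced MiSeq flow cell, imaged in 50 mM Na-HEPES pH 8.0, 25 mM NaCl in 2.5 °C steps up to 60 °C and normalised to pre-quench Cy3 and control constructs. Four replicates were combined by inverse-variance weighting, and fitted temperatures were raised by 9.35 °C to match UV melts.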

[2] = folding enthalpy; higher = less favourable; fluorescence melt of hairpins on a sequencing array, two-state fit; conditions: sodium 0.088 M
Outline: as §1

| Sequence | Tm [1] | folding enthalpy [2] |
| --- | --- | --- |
| GTGTATGGAAACATATGC (..((((....))))..) | 30.7 °C | -24.1 kcal/mol |
| GTGTCACGAAAGTGCCAC (((.(((....))).))) | 52.2 °C | -51.5 kcal/mol |
| GTGTCAGGAAACTAACAC ((((.((....)).)))) | 33.5 °C | -20.3 kcal/mol |
| GTGTCAGGAAACTGACGC (.(((((....))))).) | 55.4 °C | -40.5 kcal/mol |
| GTGTCAGGAAACTGATAC ((.((((....)))).)) | 45.8 °C | -29.4 kcal/mol |
| GTGTCAGGAAACTGATGC (..((((....))))..) | 38.3 °C | -21.1 kcal/mol |
| GTGTCAGGAAACTGGTAC ((..(((....)))..)) | 31.8 °C | -17.6 kcal/mol |
| GTGTCCGAAAGGACCCAC ((((((....)))..))) | 38.5 °C | -8.57 kcal/mol |
| GTGTCCGGAAACAGACAC (((((.(....).))))) | 44.9 °C | -30.1 kcal/mol |
| GTGTCCGGAAACGGGCAC (((.(((....))).))) | 62.4 °C | -32.4 kcal/mol |
| GTGTCCTCGAAAGAGCAC (((..(((....)))))) | 36 °C | -14.5 kcal/mol |
| GTGTCGGGAAACCAACAC ((((.((....)).)))) | 42.9 °C | -33.7 kcal/mol |
| GTGTCGGGAAACCGACGC (.(((((....))))).) | 60.5 °C | -19.8 kcal/mol |
| GTGTCGGGAAACCGGTAC ((..(((....)))..)) | 37.6 °C | -22.7 kcal/mol |
| GTGTCGGGAAACTGGCAC (((.(.(....).).))) | 45.9 °C | -29.2 kcal/mol |
| GTGTCTCGAAAGAGTCAC (((.(((....))).))) | 49.4 °C | -39.3 kcal/mol |
| GTGTCTGGAAACAGATAC ((.((((....)))).)) | 46.1 °C | -37.9 kcal/mol |
| GTGTGACGAAAGTCCAC (((.(((....)))))) | 52.3 °C | -40.2 kcal/mol |
| GTGTGAGGAAACTCACAC (((((((....))))))) | 63.4 °C | -49.1 kcal/mol |
| GTGTGATCGAAAGATCAC (((..(((....)))))) | 66.7 °C | -14 kcal/mol |
| GTGTGCCGAAAGGCCAC (((.(((....)))))) | 63.8 °C | -20.6 kcal/mol |
| GTGTGCGAAAGCAACCAC ((((((....)))..))) | 38.8 °C | -14.3 kcal/mol |
| GTGTGCGAAAGCAGCCAC ((((((....)))..))) | 36.1 °C | -13.4 kcal/mol |

| Sequence | Tm [1] | folding enthalpy [2] |
| --- | --- | --- |
| GTGTGCGAAAGCATCCAC ((((((....)))..))) | 33.9 °C | -11 kcal/mol |
| GTGTGCGGAAACGCGTAC ((..(((....)))..)) | 43.7 °C | -16.3 kcal/mol |
| GTGTGCGGAAACGTACAC ((((.((....)).)))) | 56.2 °C | -40.2 kcal/mol |
| GTGTGCGGAAACGTACGC (.((.((....)).)).) | 48 °C | -27.3 kcal/mol |
| GTGTGGCGAAAGCCCAC (((.(((....)))))) | 63 °C | -18.6 kcal/mol |
| GTGTGGGGAAACCCGTAC ((..(((....)))..)) | 33.5 °C | -20.8 kcal/mol |
| GTGTGGGGAAACTCACAC (((((.(....).))))) | 52.3 °C | -36.3 kcal/mol |
| GTGTGGGGAAACTCACGC (.(((.(....).))).) | 44.7 °C | -28 kcal/mol |
| GTGTGGGGAAACTCGCAC (((.(.(....).).))) | 42.8 °C | -29.9 kcal/mol |
| GTGTGTCGAAAGACCAC (((.(((....)))))) | 54.5 °C | -28.9 kcal/mol |
| GTGTTACGAAAGTACAC (((.(((....)))))) | 47.9 °C | -27 kcal/mol |
| GTGTTCGAAAGAACACAC ((((((....)))..))) | 65 °C | -11.8 kcal/mol |
| GTGTTCGAAAGAAGACAC ((((((....)))..))) | 37.9 °C | -20.8 kcal/mol |
| GTGTTCGAAAGAATCAC ((((((....))).))) | 41.5 °C | -28.2 kcal/mol |
| GTGTTGCGAAAGCAGCAC (((.(((....))).))) | 64.3 °C | -30.2 kcal/mol |
| GTGTTGGGAAACCAGCAC (((.(((....))).))) | 51.4 °C | -43.9 kcal/mol |
| GTGTTGGGAAACCGATAC ((.(.((....)).).)) | 33.3 °C | -18.3 kcal/mol |
| GTGTTTACGAAAGTACAC (((..(((....)))))) | 36.7 °C | -25 kcal/mol |
| GTGTTTCCGAAAGGACAC (((..(((....)))))) | 43.4 °C | -23.4 kcal/mol |
| GTGTTTGAAAAAACAC ((((((....)))))) | 52.9 °C | -38.4 kcal/mol |
| GTGTTTGGAAACAAATAC ((.((((....)))).)) | 41.2 °C | -29 kcal/mol |
| GTGTTTGGAAACAAGCAC (((.(((....))).))) | 46.6 °C | -30.5 kcal/mol |
| GTGTTTTCGAAAGAACAC (((..(((....)))))) | 38.3 °C | -32.9 kcal/mol |

| Sequence | Tm [1] | folding enthalpy [2] |
| --- | --- | --- |
| GTTAAAACGAAAGTTAAC (((..(((....)))))) | 26.3 °C | -16.6 kcal/mol |
| GTTAACCGAAAGGTAAC (((.(((....)))))) | 40.8 °C | -18.8 kcal/mol |
| GTTAACGAAAGTTAAC ((((((....)))))) | 56 °C | -28.9 kcal/mol |
| GTTAAGGCGAAAGCCAAC (((..(((....)))))) | 32.8 °C | -11 kcal/mol |
| GTTAATGAAAATTAAC ((((((....)))))) | 40.1 °C | -25.9 kcal/mol |
| GTTAATGGAAACATTAAC (((((((....))))))) | 49.4 °C | -37.7 kcal/mol |
| GTTACACCGAAAGGTAAC (((..(((....)))))) | 31.8 °C | -15.8 kcal/mol |
| GTTACACGAAAGTGAAC (((.(((....)))))) | 36.7 °C | -15.8 kcal/mol |
| GTTACACGAAAGTGCAAC (((.(((....))).))) | 44.7 °C | -23.6 kcal/mol |
| GTTACAGAAATGTAAC ((((((....)))))) | 46.1 °C | -33.4 kcal/mol |
| GTTACAGGAAACTGTAGC (.(((((....))))).) | 38.9 °C | -22.6 kcal/mol |
| GTTACAGGAAACTGTGAC ((.((((....)))).)) | 44.6 °C | -30 kcal/mol |
| GTTACCGAAAGGTCAAC ((((((....))).))) | 32.8 °C | -13.4 kcal/mol |
| GTTACCGAAAGGTCGAAC ((((((....)))..))) | 28.2 °C | -9.83 kcal/mol |
| GTTACCGAAAGGTGAAC ((((((....))).))) | 39.9 °C | -14.8 kcal/mol |
| GTTACCGAAAGGTTGAAC ((((((....)))..))) | 29.2 °C | -12.8 kcal/mol |
| GTTACGGGAAACCGTAAC (((((((....))))))) | 60.5 °C | -46 kcal/mol |
| GTTACGGGAAACTGTAAC (((((.(....).))))) | 45.6 °C | -32.7 kcal/mol |
| GTTACGGGAAACTGTGAC ((.((.(....).)).)) | 32.5 °C | -24.5 kcal/mol |
| GTTACTCGAAAGAGAAAC (((.(((....))).))) | 41.9 °C | -28.2 kcal/mol |
| GTTACTGGAAACAGTGAC ((.((((....)))).)) | 44.9 °C | -27.6 kcal/mol |
| GTTAGACGAAAGTCGAAC (((.(((....))).))) | 52.4 °C | -23.5 kcal/mol |
